Source: ChEMBL document CHEMBL1149691, “Identification of a novel class of selective Tpl2 kinase inhibitors: 4-Alkylamino-[1,7]naphthyridine-3-carbonitriles” (Bioorg Med Chem, 2007)
Calls of active or inactive are those of the source. The rule behind the calls is not given here.

Assays:
[1] = Inhibition of Tpl2 kinase assessed as MEK phosphorylation by ELISA; set-up: species or system Homo sapiens
Procedure, shortened: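 Tpl2 (0.4 nM) incubated with 35 nM GST-MEK1 substrate and 50 µM ATP in pH 7.2 Mops buffer with MgCl2, DTT, β-glycerophosphate, EGTA and orthovanadate, 1 h at 30 °C, 1% DMSO final; stopped with EDTA. GST-MEK1 captured on anti-GST plates, phospho-Ser217/221 detected by anti-phospho-MEK1 and Eu-labelled secondary (DELFIA); IC50 by curve fitting.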

[2] = target: Epidermal growth factor receptor (Homo sapiens, UniProt P00533); experiment: Inhibition of EGFR kinase autophosphorylation in A431 cells
Chain of Epidermal growth factor receptor (P00533 whole entry): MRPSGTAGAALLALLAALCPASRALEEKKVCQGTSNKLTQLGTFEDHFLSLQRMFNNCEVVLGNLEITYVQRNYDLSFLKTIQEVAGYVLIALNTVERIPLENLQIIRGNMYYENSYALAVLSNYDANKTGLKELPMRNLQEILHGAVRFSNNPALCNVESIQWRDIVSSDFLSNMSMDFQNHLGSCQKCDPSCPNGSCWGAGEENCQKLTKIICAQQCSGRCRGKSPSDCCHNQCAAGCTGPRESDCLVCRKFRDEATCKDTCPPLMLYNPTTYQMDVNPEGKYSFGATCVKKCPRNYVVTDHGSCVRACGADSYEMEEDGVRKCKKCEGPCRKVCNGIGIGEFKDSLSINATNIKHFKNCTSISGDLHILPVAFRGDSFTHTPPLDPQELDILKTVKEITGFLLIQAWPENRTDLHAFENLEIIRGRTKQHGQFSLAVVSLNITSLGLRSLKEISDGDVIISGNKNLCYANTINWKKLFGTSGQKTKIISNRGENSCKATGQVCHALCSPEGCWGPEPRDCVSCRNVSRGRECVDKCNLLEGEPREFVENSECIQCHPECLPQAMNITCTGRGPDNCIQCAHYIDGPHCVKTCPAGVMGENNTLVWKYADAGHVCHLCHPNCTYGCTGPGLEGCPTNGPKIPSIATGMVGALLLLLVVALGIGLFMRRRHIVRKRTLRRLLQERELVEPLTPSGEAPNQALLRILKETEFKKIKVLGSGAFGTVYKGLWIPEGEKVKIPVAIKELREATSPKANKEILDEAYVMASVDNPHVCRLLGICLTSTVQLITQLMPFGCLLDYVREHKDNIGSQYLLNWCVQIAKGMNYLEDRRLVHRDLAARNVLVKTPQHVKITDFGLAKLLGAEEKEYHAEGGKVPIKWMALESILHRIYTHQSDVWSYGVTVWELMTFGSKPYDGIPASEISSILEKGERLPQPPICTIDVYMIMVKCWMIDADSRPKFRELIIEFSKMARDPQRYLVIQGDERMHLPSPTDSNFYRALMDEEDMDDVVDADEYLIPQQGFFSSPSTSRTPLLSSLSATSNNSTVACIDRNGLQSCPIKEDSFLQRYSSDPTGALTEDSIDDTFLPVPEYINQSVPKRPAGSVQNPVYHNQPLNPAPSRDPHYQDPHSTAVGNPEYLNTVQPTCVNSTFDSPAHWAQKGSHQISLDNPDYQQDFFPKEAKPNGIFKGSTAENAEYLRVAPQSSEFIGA

[3] = test system: Monocyte; experiment: Inhibition of LPS-induced TNFalpha production in human monocytes; assay type: functional, cell-based
Procedure, shortened: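 Monocytes enriched from buffy coat by antibody-cocktail negative selection and two Histopaque-1077 separations, plated at 800,000 cells/well in RPMI/0.5% FBS at 37 °C/5% CO2. Compounds in DMSO added 30 min before LPS at 10 ng/mL, ~3 h incubation; supernatant TNF-α by ELISA or electrochemiluminescence.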

[4] = test system: Blood; experiment: Inhibition of LPS-induced TNFalpha production in human blood; assay type: functional, tissue-based
Procedure, shortened: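 Heparinized blood from healthy male volunteers diluted 1–5 in RPMI/3% FCS at 37 °C; compounds (in DMSO, 1.0% final) added 30 min before LPS at 10 ng/mL, ~3 h incubation. Plasma TNF-α measured by ELISA or electrochemiluminescence.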

[5] = Clearance in Sprague-Dawley rat; assay type: ADME, organism-based; conditions: in vivo
[6] = test system: Mus musculus; experiment: Inhibition of LPS-induced TNFalpha production in C57B1/6 mouse at 25 mg/kg, ip; assay type: functional; conditions: C57B1/6, ip, route intraperitoneal
Procedure, shortened: (§1)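 Female C57Bl/6 mice, 8–10 weeks old; compound (10 or 25 mg/kg) or vehicle given ip, then 1 h later LPS plus D-galactosamine in PBS ip (2 and […] final). Mice euthanized with CO2 1.5 h after challenge and bled by cardiac puncture; serum TNF-α compared with vehicle.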

[7] = Bioavailability in Sprague-Dawley rat; assay type: ADME, organism-based; conditions: in vivo
[8] = Inhibition of MEK; set-up: species or system Homo sapiens
[9] = target: T1, MAP kinase p38 (Homo sapiens, UniProt O15264+Q15759+Q16539+P53778); experiment: Inhibition of p38 kinase; assay type: protein assay
[10] = target: T2, Proto-oncogene tyrosine-protein kinase Src (Homo sapiens, UniProt P12931); experiment: Inhibition of Src kinase at 40 uM
T2 sequence (P12931 2-536 limits assumed): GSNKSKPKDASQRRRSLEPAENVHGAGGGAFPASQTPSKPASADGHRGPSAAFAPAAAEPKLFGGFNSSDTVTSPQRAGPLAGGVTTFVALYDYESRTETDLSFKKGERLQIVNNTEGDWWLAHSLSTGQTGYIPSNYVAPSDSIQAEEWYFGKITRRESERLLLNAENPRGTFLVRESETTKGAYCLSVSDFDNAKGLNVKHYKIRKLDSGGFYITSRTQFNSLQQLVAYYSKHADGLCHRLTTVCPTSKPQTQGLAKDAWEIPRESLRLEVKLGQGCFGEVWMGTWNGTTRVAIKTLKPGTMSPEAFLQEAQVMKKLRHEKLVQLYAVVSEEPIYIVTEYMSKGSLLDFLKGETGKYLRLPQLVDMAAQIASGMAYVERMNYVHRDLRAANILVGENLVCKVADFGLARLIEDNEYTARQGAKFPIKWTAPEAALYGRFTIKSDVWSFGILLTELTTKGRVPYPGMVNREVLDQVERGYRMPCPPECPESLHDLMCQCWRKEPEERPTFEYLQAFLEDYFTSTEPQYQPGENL

[11] = organism: Homo sapiens; experiment: Inhibition of CAMK2 at 40 uM
[12] = target: MAP kinase-activated protein kinase 2 (Homo sapiens) (UniProt P49137); experiment: Inhibition of MK2 at 40 uM
Chain of MAP kinase-activated protein kinase 2 (Homo sapiens) (P49137 whole entry, looked up): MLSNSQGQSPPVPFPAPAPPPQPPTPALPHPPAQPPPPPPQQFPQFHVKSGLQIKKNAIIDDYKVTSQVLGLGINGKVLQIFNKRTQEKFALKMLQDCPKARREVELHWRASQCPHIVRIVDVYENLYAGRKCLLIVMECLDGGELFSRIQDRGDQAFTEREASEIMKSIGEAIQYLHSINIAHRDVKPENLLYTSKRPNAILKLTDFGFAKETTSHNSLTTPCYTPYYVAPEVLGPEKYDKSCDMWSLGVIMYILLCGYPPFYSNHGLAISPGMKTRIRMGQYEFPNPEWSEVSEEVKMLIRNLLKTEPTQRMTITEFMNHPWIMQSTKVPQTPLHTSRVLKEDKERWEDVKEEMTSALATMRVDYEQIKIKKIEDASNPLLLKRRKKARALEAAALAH

[13] = Inhibition of PKA; set-up: species or system Homo sapiens
[14] = target: Protein kinase C (PKC); experiment: Inhibition of PKC; set-up: species or system Homo sapiens
[15] = Inhibition of S6 kinase; set-up: species or system Homo sapiens
[16] = target: T1, MAP kinase p38; experiment: Inhibition of P-p38 kinase in human monocytes; assay type: cell-based
[17] = test system: Mus musculus; experiment: Inhibition of LPS-induced TNFalpha production in C57B1/6 mouse at 10 mg/kg, ip; assay type: functional; conditions: C57B1/6, ip, route intraperitoneal; procedure, shortened: as §1
[18] = target: T2, Proto-oncogene tyrosine-protein kinase Src; experiment: Inhibition of Src kinase
[19] = target: T1, MAP kinase p38; experiment: Inhibition of P-p38 kinase in human monocytes at 40 uM; assay type: cell-based

CC(C)(C)Nc1cc2c(Nc3ccc(F)c(Cl)c3)c(C#N)cnc2cn1
IC50 [1]: > 40000 nM

CC(C)(C)Nc1c(C#N)cnc2ccc(NCc3cccc(S(C)(=O)=O)c3)cc12
IC50 [1]: 2900 nM

N#Cc1cnc2ccc(NCc3cccnc3)cc2c1Nc1ccc(F)c(Cl)c1
IC50 [1]: 18 nM

CS(=O)(=O)Nc1cccc(Nc2c(C#N)cnc3cnc(NCCN4CCOCC4)cc23)c1
IC50 [1]: > 10000 nM

N#Cc1cnc2cnc(NCCN3CCOCC3)cc2c1Nc1ccc(F)c(F)c1
IC50 [1]: 3600 nM

N#Cc1cnc2cnc(NC3CCCCCC3)cc2c1Nc1ccc(F)c(Cl)c1
IC50 [1]: 5200 nM

CC(C)(C)Nc1c(C#N)cnc2ccc(NCc3cccc[n+]3[O-])cc12
IC50 [1]: 1300 nM

N#Cc1cnc2ccc(NCc3cccnc3)cc2c1NC1CCCC1
IC50 [1]: 2400 nM

N#Cc1cnc2ccc(NCc3cccc[n+]3[O-])cc2c1NC1CCCC1
IC50 [1]: 1300 nM

CC(C)(C)Nc1c(C#N)cnc2cnc(NCc3cccnc3)cc12
IC50 [1]: 630 nM | IC50 [2]: > 40000 nM | IC50 [3]: 600 nM | IC50 [4]: 4200 nM | clearance [5]: 50 mL/min/kg

N#Cc1cnc2ccc(NCc3ccccc3)cc2c1NC1CCCC1
IC50 [1]: 21000 nM

N#Cc1cnc2cnc(NCc3cccnc3)cc2c1Nc1ccccc1
IC50 [1]: 400 nM | IC50 [2]: < 5000 nM | IC50 [3]: 1100 nM | IC50 [4]: 20000 nM

N#Cc1cnc2ccc(NCc3c[nH]cn3)cc2c1Nc1ccc(F)c(Cl)c1
IC50 [3]: 600 nM | inhibition in vivo at 25 mg/kg [6]: 71% | clearance [5]: 97 mL/min/kg | bioavailability [7]: 1% | IC50 [8]: 2400 nM | IC50 [9]: 30000 nM | Activity [10]: inactive | Activity [11]: inactive | Activity [12]: inactive | IC50 [13]: 5840 nM | IC50 [14]: > 10000 nM | IC50 [15]: > 10000 nM | IC50 [16]: 2110 nM

C#CC(C)(C)Nc1c(C#N)cnc2cnc(NCc3cccnc3)cc12
IC50 [1]: 270 nM | IC50 [3]: 2000 nM | Activity [4]: inactive

CS(=O)(=O)c1cccc(CNc2ccc3ncc(C#N)c(NC4CCCC4)c3c2)c1
IC50 [1]: 2900 nM

N#Cc1cccc(CNc2ccc3ncc(C#N)c(NC4CCCC4)c3c2)c1
IC50 [1]: 2200 nM

CC(C)(C)Nc1c(C#N)cnc2ccc(NCc3cccc(C#N)c3)cc12
IC50 [1]: 1700 nM

N#Cc1cnc2cnc(NC3CCCC3)cc2c1Nc1ccc(F)c(Cl)c1
IC50 [1]: 7600 nM

N#Cc1cnc2cnc(NCc3cccnc3)cc2c1NC1CCNCC1
IC50 [1]: > 40000 nM

N#Cc1cnc2ccc(NCCN3CCOCC3)cc2c1Nc1ccc(Oc2ccccc2)cc1
IC50 [1]: 250 nM

Cn1ccnc1CNc1ccc2ncc(C#N)c(NC3CCCC3)c2c1
IC50 [1]: 3000 nM

N#Cc1cnc2cnc(NCCN3CCOCC3)cc2c1Nc1cccc(C(N)=O)c1
IC50 [1]: > 10000 nM

N#Cc1cnc2cnc(Nc3ccc(F)c(Cl)c3)cc2c1NC1CCCC1
IC50 [1]: 8000 nM

N#Cc1ccccc1CNc1ccc2ncc(C#N)c(NC3CCCC3)c2c1
IC50 [1]: 1700 nM

CC(C)(C)Nc1c(C#N)cnc2ccc(NCc3ccn[nH]3)cc12
IC50 [1]: 1600 nM

N#Cc1cnc2ccc(NCCN3CCOCC3)cc2c1NC1CCCC1
IC50 [1]: 19700 nM

N#Cc1cnc2ccc(NCCN3CCOCC3)cc2c1Nc1ccc(F)c(Cl)c1
IC50 [1]: 1000 nM

N#Cc1cnc2cnc(NCCN3CCOCC3)cc2c1Nc1ccc([N+](=O)[O-])cc1
IC50 [1]: 7000 nM

N#Cc1cnc2cnc(NCCN3CCOCC3)cc2c1Nc1cccc(Oc2ccccc2)c1
IC50 [1]: 11500 nM

N#Cc1cnc2cnc(NCCN3CCOCC3)cc2c1Nc1ccc(F)cc1
IC50 [1]: 10700 nM

N#Cc1cnc2cnc(NCc3cccnc3)cc2c1NC1CCCCC1
IC50 [1]: 470 nM | IC50 [2]: > 40000 nM | IC50 [3]: 500 nM | IC50 [4]: 4700 nM

N#Cc1cnc2cnc(NCCN3CCOCC3)cc2c1Nc1cccc(I)c1
IC50 [1]: 7100 nM

N#Cc1cnc2cnc(NCCN3CCOCC3)cc2c1Nc1ccc(Oc2ccccc2)cc1
IC50 [1]: 380 nM

N#Cc1cnc2cnc(NCc3cccnc3)cc2c1NC1CCCCCC1
IC50 [1]: 160 nM | IC50 [2]: > 20000 nM | IC50 [3]: 500 nM | IC50 [4]: 4500 nM | inhibition in vivo at 10 mg/kg [17]: 86% | clearance [5]: 30 mL/min/kg | bioavailability [7]: 14% | IC50 [8]: > 40000 nM | IC50 [18]: 38000 nM | Activity [11]: inactive | Activity [12]: inactive | IC50 [13]: > 40000 nM | IC50 [14]: > 40000 nM | IC50 [15]: > 40000 nM | Activity [19]: inactive

N#Cc1cnc2cnc(NCc3cccnc3)cc2c1NC1CC1
IC50 [1]: 2800 nM | IC50 [2]: > 40000 nM

N#Cc1cnc2cnc(NCc3cccnc3)cc2c1Nc1ccc(F)c(Cl)c1
IC50 [1]: 50 nM | IC50 [3]: 1100 nM | IC50 [4]: > 20000 nM

N#Cc1cnc2ccc(NCc3ccc(S(N)(=O)=O)cc3)cc2c1NC1CCCC1
IC50 [1]: 7300 nM

C[C@@H](Nc1cc2c(Nc3ccc(F)c(Cl)c3)c(C#N)cnc2cn1)c1ccccc1
IC50 [1]: 50 nM

N#Cc1cnc2cnc(NCCN3CCOCC3)cc2c1Nc1cccc(C(=O)O)c1
IC50 [1]: > 10000 nM

Cn1ccnc1CNc1ccc2ncc(C#N)c(NC(C)(C)C)c2c1
IC50 [1]: 3000 nM

N#Cc1cnc2cnc(NCCN3CCOCC3)cc2c1Nc1ccc(Nc2ccccc2)cc1
IC50 [1]: 7600 nM

C[C@H](Nc1cc2c(N(C)C3CCCCCC3)c(C#N)cnc2cn1)c1ccccc1
IC50 [1]: > 40000 nM

C[C@H](Nc1cc2c(NC3CCCCCC3)c(C#N)cnc2cn1)c1ccccc1
IC50 [1]: 920 nM

N#Cc1cnc2ccc(NCc3ccn[nH]3)cc2c1NC1CCCC1
IC50 [1]: 1600 nM

CCC(C)(C)Nc1c(C#N)cnc2cnc(NCc3cccnc3)cc12
IC50 [1]: 360 nM | IC50 [2]: > 40000 nM | IC50 [3]: 800 nM | IC50 [4]: 4500 nM

CC(C)(C)Nc1c(C#N)cnc2ccc(NCc3ccc(S(N)(=O)=O)cc3)cc12
IC50 [1]: 7300 nM

N#Cc1cnc2ccc(NCc3cccnc3)cc2c1NC1CCCCCC1
IC50 [1]: 2600 nM

N#Cc1cnc2cnc(NCc3cccnc3)cc2c1NC1CCCC1
IC50 [1]: 320 nM | IC50 [2]: > 40000 nM | IC50 [3]: 600 nM | IC50 [4]: 7700 nM | clearance [5]: 28 mL/min/kg
